Source: ChEMBL document CHEMBL5260806, “Hydrogen peroxide activated quinone methide precursors with enhanced DNA cross-linking capability and cytotoxicity towards cancer cells” (Eur J Med Chem, 2017)
Activity calls are given as the source filed them. No cut-off for these calls is given here.

Experiments:
[1] = tested on: SNB-75; experiment: Anticancer activity against human SNB-75 cells assessed as cell growth inhibition at 10 uM incubated for 48 hrs by sulforhodamine B assay; assay type: functional; conditions: read-out: GI
[2] = tested on: TK-10; experiment: Anticancer activity against human TK-10 cells assessed as cell growth inhibition at 10 uM incubated for 48 hrs by sulforhodamine B assay; assay type: functional; conditions: read-out: GI
[3] = tested on: RXF 393; experiment: Anticancer activity against human RXF 393 cells assessed as cell growth inhibition at 10 uM incubated for 48 hrs by sulforhodamine B assay; assay type: functional; conditions: read-out: GI
Procedure, shortened: (§1)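 NCI DTP 60-cell-line screen run at National Cancer Institute. Cells grown in RPMI 1640 with 5% fetal bovine serum and 2 mM L-glutamine, seeded at 5,000–40,000 cells/well depending on doubling time. Single-dose screen at 10 µM gives growth percentage; dose-response series gives GI50.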

[4] = tested on: UACC-62; experiment: Anticancer activity against human UACC-62 cells assessed as cell growth inhibition at 10 uM incubated for 48 hrs by sulforhodamine B assay; assay type: functional; conditions: read-out: GI
[5] = tested on: SK-OV-3; experiment: Anticancer activity against human SK-OV-3 cells assessed as cell growth inhibition at 10 uM incubated for 48 hrs by sulforhodamine B assay; assay type: functional; conditions: read-out: GI; procedure, shortened: as §1
[6] = tested on: KM12; experiment: Anticancer activity against human KM12 cells assessed as cell growth inhibition at 10 uM incubated for 48 hrs by sulforhodamine B assay; assay type: functional; conditions: read-out: GI
Procedure, shortened: (§2)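 NCI-60 screen: cell lines grown in RPMI 1640 with 5% FBS and 2 mM L-glutamine, plated in 96-well plates at 5,000–40,000 cells/well depending on doubling time. Each line has one single-dose arm at 10 µM and one dose-response arm giving GI50.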

[7] = tested on: HL-60; experiment: Anticancer activity against human HL-60 cells assessed as cell growth inhibition at 10 uM incubated for 48 hrs by sulforhodamine B assay; assay type: functional; conditions: read-out: GI; procedure, shortened: as §2
[8] = tested on: U-251; experiment: Anticancer activity against human U-251 cells assessed as cell growth inhibition at 10 uM incubated for 48 hrs by sulforhodamine B assay; assay type: functional; conditions: read-out: GI
[9] = tested on: LOX IMVI; experiment: Anticancer activity against human LOX IMVI cells assessed as cell growth inhibition incubated for 48 hrs by sulforhodamine B assay; assay type: functional; procedure, shortened: as §2
[10] = tested on: UACC-257; experiment: Anticancer activity against human UACC-257 cells assessed as cell growth inhibition incubated for 48 hrs by sulforhodamine B assay; assay type: functional
[11] = tested on: CLL cell; experiment: Induction of DNA damage in chronic lymphocytic leukemia patient lymphocytes assessed as apoptosis rate at 10 uM after 24 hrs by annexin/PI staining based flow cytometry; assay type: functional; conditions: Homo sapiens
[12] = tested on: NCI/ADR-RES; experiment: Anticancer activity against human NCI/ADR-RES cells assessed as cell growth inhibition incubated for 48 hrs by sulforhodamine B assay; assay type: functional; procedure, shortened: as §1
[13] = tested on: HCT-15; experiment: Anticancer activity against human HCT-15 cells assessed as cell growth inhibition incubated for 48 hrs by sulforhodamine B assay; assay type: functional; procedure, shortened: as §2
[14] = tested on: ACHN; experiment: Anticancer activity against human ACHN cells assessed as cell growth inhibition incubated for 48 hrs by sulforhodamine B assay; assay type: functional; procedure, shortened: as §2
[15] = tested on: HOP-92; experiment: Anticancer activity against human HOP-92 cells assessed as cell growth inhibition incubated for 48 hrs by sulforhodamine B assay; assay type: functional; procedure, shortened: as §2
[16] = tested on: NCI-H460; experiment: Anticancer activity against human NCI-H460 cells assessed as cell growth inhibition at 10 uM incubated for 48 hrs by sulforhodamine B assay; assay type: functional; conditions: read-out: GI; procedure, shortened: as §1
[17] = tested on: DU-145; experiment: Anticancer activity against human DU-145 cells assessed as cell growth inhibition incubated for 48 hrs by sulforhodamine B assay; assay type: functional; procedure, shortened: as §2
[18] = tested on: SF-268; experiment: Anticancer activity against human SF-268 cells assessed as cell growth inhibition incubated for 48 hrs by sulforhodamine B assay; assay type: functional; procedure, shortened: as §1
[19] = tested on: SN12C; experiment: Anticancer activity against human SN12C cells assessed as cell growth inhibition incubated for 48 hrs by sulforhodamine B assay; assay type: functional
[20] = tested on: CAKI-1; experiment: Anticancer activity against human CAKI-1 cells assessed as cell growth inhibition incubated for 48 hrs by sulforhodamine B assay; assay type: functional; procedure, shortened: as §2
[21] = Toxicity in healthy human lymphocytes assessed as reduction in cell viability at 10 uM after 24 hrs by Annexin/PI staining based fluorescence assay; conditions: lymphocyte
Procedure, shortened: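 Normal donor lymphocytes (n=2) isolated from peripheral blood by Ficoll-hypaque, in RPMI with 10% autologous plasma. Exposed to 10 µM for 24 h; % viable cells by annexin/PI binding.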

[22] = tested on: MDA-MB-435; experiment: Anticancer activity against human MDA-MB-435 cells assessed as cell growth inhibition incubated for 48 hrs by sulforhodamine B assay; assay type: functional; procedure, shortened: as §1
[23] = tested on: SF-268; experiment: Anticancer activity against human SF-268 cells assessed as cell growth inhibition at 10 uM incubated for 48 hrs by sulforhodamine B assay; assay type: functional; conditions: read-out: GI; procedure, shortened: as §1
[24] = tested on: DNA; experiment: Induction of [32P]-labeled 49-mer oligonucleotide duplex DNA 25 (unknown origin) interstrand cross-linking at 2 mM for 24 hrs without H2O2 by PAGE; assay type: functional
[25] = Anticancer activity against human CLL cells assessed as reduction in cell viability incubated for 24 hrs by Annexin/PI staining based fluorescence assay; assay type: functional
Procedure, shortened: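 CLL lymphocytes were taken from patients' peripheral blood (n=3) by Ficoll-Hypaque, suspended in 10% autologous plasma in RPMI, and exposed to 1, 5, 10, 20, 50 and 100 µM. Viability was measured by annexin V/propidium iodide binding. IC50 comes from one representative patient.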

[26] = tested on: HCT-15; experiment: Anticancer activity against human HCT-15 cells assessed as cell growth inhibition at 10 uM incubated for 48 hrs by sulforhodamine B assay; assay type: functional; conditions: read-out: GI; procedure, shortened: as §2
[27] = tested on: NCI-H226; experiment: Anticancer activity against human NCI-H226 cells assessed as cell growth inhibition at 10 uM incubated for 48 hrs by sulforhodamine B assay; assay type: functional; conditions: read-out: GI; procedure, shortened: as §1
[28] = tested on: MDA-MB-435; experiment: Anticancer activity against human MDA-MB-435 cells assessed as cell growth inhibition at 10 uM incubated for 48 hrs by sulforhodamine B assay; assay type: functional; conditions: read-out: GI; procedure, shortened: as §1
[29] = tested on: Malme-3M; experiment: Anticancer activity against human Malme-3M cells assessed as cell growth inhibition incubated for 48 hrs by sulforhodamine B assay; assay type: functional; procedure, shortened: as §1
[30] = tested on: MOLT-4; experiment: Anticancer activity against human MOLT-4 cells assessed as cell growth inhibition at 10 uM incubated for 48 hrs by sulforhodamine B assay; assay type: functional; conditions: read-out: GI; procedure, shortened: as §1
[31] = tested on: MDA-MB-231; experiment: Anticancer activity against human MDA-MB-231 cells assessed as cell growth inhibition incubated for 48 hrs by sulforhodamine B assay; assay type: functional; procedure, shortened: as §1
[32] = tested on: OVCAR-8; experiment: Anticancer activity against human OVCAR-8 cells assessed as cell growth inhibition incubated for 48 hrs by sulforhodamine B assay; assay type: functional; procedure, shortened: as §1
[33] = tested on: UACC-257; experiment: Anticancer activity against human UACC-257 cells assessed as cell growth inhibition at 10 uM incubated for 48 hrs by sulforhodamine B assay; assay type: functional; conditions: read-out: GI
[34] = tested on: SK-OV-3; experiment: Anticancer activity against human SK-OV-3 cells assessed as cell growth inhibition incubated for 48 hrs by sulforhodamine B assay; assay type: functional
[35] = tested on: OVCAR-4; experiment: Anticancer activity against human OVCAR-4 cells assessed as cell growth inhibition incubated for 48 hrs by sulforhodamine B assay; assay type: functional; procedure, shortened: as §1
[36] = tested on: HOP-62; experiment: Anticancer activity against human HOP-62 cells assessed as cell growth inhibition at 10 uM incubated for 48 hrs by sulforhodamine B assay; assay type: functional; conditions: read-out: GI; procedure, shortened: as §2
[37] = tested on: MCF7; experiment: Anticancer activity against human MCF7 cells assessed as cell growth inhibition incubated for 48 hrs by sulforhodamine B assay; assay type: functional; procedure, shortened: as §1
[38] = tested on: SK-MEL-28; experiment: Anticancer activity against human SK-MEL-28 cells assessed as cell growth inhibition incubated for 48 hrs by sulforhodamine B assay; assay type: functional; procedure, shortened: as §1

With `COc1cc(CBr)c(B2OC(C)(C)C(C)(C)O2)c(CBr)c1` the inhibition of growth at 10 µM [1] was less than 50%, the inhibition of growth at 10 µM [2] was less than 50% and the inhibition of growth at 10 µM [3] was less than 50%. The inhibition of growth at 10 µM [4] was less than 50%, the inhibition of growth at 10 µM [5] was less than 50% and the inhibition of growth at 10 µM [6] was less than 50%. It also gave an inhibition of growth at 10 µM [7] of less than 50%, an inhibition of growth at 10 µM [8] of less than 50% and a GI50 [9] of 2000 nM. For the same molecule, the GI50 [10] was 2000 nM, the Activity [11] was “Active” and the GI50 [12] was 2000 nM. The GI50 [13] was 2000 nM, the GI50 [14] was 2000 nM and the GI50 [15] was 2000 nM. For the same molecule, the inhibition of growth at 10 µM [16] was less than 50%, the GI50 [17] was 2000 nM and the GI50 [18] was 2000 nM. The GI50 [19] was 2000 nM, the GI50 [20] was 2000 nM and the Activity [21] was “Non-Toxic”. The GI50 [22] was 2000 nM, the inhibition of growth at 10 µM [23] was less than 50% and the Activity [24] was 0%. For the same molecule, the IC50 [25] was 28400 nM, the inhibition of growth at 10 µM [26] was less than 50% and the inhibition of growth at 10 µM [27] was less than 50%. For the same molecule, the inhibition of growth at 10 µM [28] was less than 50%, the GI50 [29] was 2000 nM and the inhibition of growth at 10 µM [30] was less than 50%. For the same molecule, the GI50 [31] was 2000 nM, the GI50 [32] was 2000 nM and the inhibition of growth at 10 µM [33] was less than 50%. It also gave a GI50 [34] of 2000 nM, a GI50 [35] of 2000 nM and an inhibition of growth at 10 µM [36] of less than 50%. The GI50 [37] was 2000 nM and the GI50 [38] was 2000 nM.
